Compound activity (PubChem)
NadD block = inhibitors of Staphylococcus aureus NadD. purified NadD enzyme, colorimetric absorbance read-out. AID 602399. 360,000 tested, 0.78% active. inhibition, % at 20 µM; in the data active = inhibition above about 26%
VIM-2 inhibitor = inhibitors of Pseudomonas aeruginosa VIM-2 metallo-beta-lactamase; purified VIM-2, nitrocefin hydrolysis, epi-absorbance fluorescence; inhibition, % at 5.6 µM; 290,000 tested, 0.89% active;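 active = inhibition above the mean of all tested compounds plus 3 SD, cutoff set per screening run, cut at about 7.5% in these data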;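 also: red hydrolysis product quenches plate fluorescence so inhibitors raise well fluorescence; 0% = enzyme with DMSO and 100% = DMSO without enzyme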
core dimer inh = HCV core protein dimerization inhibition | TR-FRET GST/Flag-core106 dimerization, 1536-well | inhibition, % at 5 µM | 300,000 tested, 0.33% active;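 active = inhibition above the mean of all tested compounds plus 3 SD, set per screening campaign, cut at about 45% in these data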
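Assay system – GST-tagged and Flag-tagged HCV core protein residues 1-106 · Quantity – core106 proteins, GST 13.5 nM and Flag 17 nM · Benchmarks – unlabelled core106 and no-GST-core106 wells · Read-out basis – percent inhibition of core106 dimerization signal · Detection – time-resolved FRET, ex 340 nm, em 617 and 671 nm · Schedule – 4 h at 22.5 °C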
IMP-1 inh = blocks Pseudomonas aeruginosa IMP-1 metallo-beta-lactamase. purified IMP-1, nitrocefin hydrolysis, epi-absorbance fluorescence. inhibition, % at 5.6 µM. 290,000 tested, 0.45% active. AID 1556;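 active = inhibition above the mean plus 3 SD of all compounds in the same screening run, cut at about 4.5% in these data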;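 also: 0% = IMP-1 with DMSO and 100% = DMSO wells lacking enzyme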
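System – purified recombinant IMP-1 beta-lactamase · Input – IMP-1 dispensed at 0.2 nM · Timing – 15 min preincubation plus 25 min reaction at 25 °C · Signal – Epi-absorbance fluorescence, 480 nm excitation, 530 nm emission · Measure – percent IMP-1 inhibition derived from blank-referenced optical density · Controls – Enzyme-plus-DMSO low control, enzyme-free DMSO high control · Replication – singlicate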
VIM-2 confirm = VIM-2 inhibition, confirmation assay | shares compounds with IMP-1 inh | purified VIM-2 enzyme, nitrocefin absorbance | inhibition, % at 5.6 µM | 200 tested, 73% active | AID 1860; in the data active = inhibition above about 8%;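 also: 0% = enzyme with vehicle and 100% = no enzyme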
TEM-1 counter = blocks E. coli TEM-1 beta-lactamase, VIM-2 IMP-1 counter-screen; nitrocefin absorbance inhibition; 200 tested, 50% active; shares compounds with IMP-1 inh; AID 2184; inhibition, % at 5.6 µM; in the data active = inhibition above about 0.66%
Target sequence (P62593 whole entry, looked up): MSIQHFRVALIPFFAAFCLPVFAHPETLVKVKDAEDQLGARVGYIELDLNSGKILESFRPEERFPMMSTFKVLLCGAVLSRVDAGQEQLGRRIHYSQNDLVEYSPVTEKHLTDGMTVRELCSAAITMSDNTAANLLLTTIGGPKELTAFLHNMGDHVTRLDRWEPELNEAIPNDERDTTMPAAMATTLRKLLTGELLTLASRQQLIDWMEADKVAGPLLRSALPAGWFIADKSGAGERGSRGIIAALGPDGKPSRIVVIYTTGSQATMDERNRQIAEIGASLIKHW
IMP-1 confirm = confirmation of P. aeruginosa IMP-1 metallo-beta-lactamase inhibitors. shares compounds with IMP-1 inh. purified IMP-1 enzyme, absorbance substrate hydrolysis. inhibition, % at 5.6 µM. 200 tested, 60% active. AID 2189; in the data active = inhibition above about 4.9%;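 also: 0% = enzyme with vehicle and 100% = vehicle without enzyme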
NadD conf = confirmation of Staphylococcus aureus NadD inhibitors. shares compounds with NadD block. purified S. aureus NadD, colorimetric enzyme assay. inhibition, % at 20 µM. 2,000 tested, 13% active. AID 624309; in the data active = inhibition mostly above about 42%, no sharp cut-off; inactive = mostly below about 42%
Starred values were filed as active, the others as inactive; . = no result given. An excerpt weighted towards active compounds, which were near 1.9% of everything screened.

SMILES	NadD block	VIM-2 inhibitor	core dimer inh	IMP-1 inh	VIM-2 confirm	TEM-1 counter	IMP-1 confirm	NadD conf
FC(F)(F)c1ccc(CN2C[C@@H]3C(c4ccc(C(F)(F)F)cc4)C4(c5cccnc5)CC3(C4)[C@H]2c2ccccc2)cc1 (stereo partly drawn)	38*	.	2	.	.	.	.	22
Cn1c(CC(=O)c2ccc(Br)cc2)[n+](C)c2ccccc21	-4	-3	0	-2	.	.	.	.
O=C(Nc1cccc(S(=O)(=O)NC2=NCCCCC2)c1)c1cc(-c2ccco2)nc2ccccc12	46*	-3	69*	0	.	.	.	59*
N#Cc1sc2nc(-c3ccccc3)cc(-c3ccco3)c2c1N	32*	-4	49*	-3	.	.	.	8
COc1ccc(NC(=O)NS(=O)(=O)c2ccc(C)cc2)cn1	-6	16*	.	12*	0	-2	-3	.
CC[n+]1ccc(/C=C/c2c[nH]c3ccccc23)cc1	14	8.2*	-20	5.6*	8.1*	2.7*	4	.
COc1cc(/C=C2\SC(=O)N(CC(=O)Nc3cccc(C)c3)C2=O)cc([N+](=O)[O-])c1O	41*	-2	.	-3	.	.	.	6
COc1ccc(NC(=O)N(C)C[C@H]2Oc3ccc(NC(=O)c4ccncc4)cc3C(=O)N([C@H](C)CO)C[C@@H]2C)cc1	40*	.	.	.	.	.	.	41*
COc1cc(NC(=O)c2ccno2)cc(C(=O)Nc2cccc(C(F)(F)F)c2)c1	-9	.	7	.	.	.	.	.
CCOC(=O)COc1coc(CN2CCN(c3ccc(F)cc3)CC2)cc1=O	-3	-5	-4	-5	.	.	.	.
C=CCOc1ccc(C2/C(=C(/O)c3ccc4c(c3)CC(C)O4)C(=O)C(=O)N2CCCN2CCOCC2)cc1 (stereo not drawn)	29*	1	5	-1	.	.	.	36
CC(Oc1ccccc1F)C(=O)NNC(=O)c1cccc(S(=O)(=O)N2CCN(C)CC2)c1 (stereo not drawn)	0	.	.	.	.	.	.	.
O=C(NC(=S)Nc1nc(-c2ccccc2)cs1)c1cncc(Br)c1	33*	-4	4	-3	.	.	.	11
NS(=O)(=O)c1ccc(N/N=C/c2ccc3c(c2)OCO3)c([N+](=O)[O-])c1	4	-1	-11	-2	.	.	.	.
Cc1ccc2nc3c(cc(C(=O)NCCCn4ccnc4)n3C)c(=O)n2c1	3	15*	-8	8.4*	2	-1	-2	.
COc1ccccc1C=NN=C(NN=Cc1ccccc1OC)NN=Cc1ccccc1OC	35*	.	.	.	.	.	.	24
Cc1ccc2[nH]cc(/C=C/c3cc[n+](C)cc3)c2c1	20	15*	.	5.7*	15*	5.1*	5.9*	.
CS(=O)(=O)c1sc2nc(-c3cccs3)cc(-c3ccccc3)c2c1N	74*	-1	51*	2	.	.	.	14
CC(C)c1cccc(-c2ccc3c(c2)S(=O)(=O)c2cccc(C(=O)NCc4ccccc4)c2C3=O)c1	18	.	.	.	.	.	.	.
Cc1cc2c(=O)n(C)c(SCC(=O)Nc3ccccc3C)nc2s1	-1	.	2	.	.	.	.	.
O=C(Nc1cccc(N2C(=O)C3CCCCC3C2=O)c1)c1ccccc1 (stereo not drawn)	-6	-3	0	0	.	.	.	.
CC1CCC(NC(=O)C(NC(=O)c2ccccc2)C(C)C)CC1 (stereo not drawn)	3	-2	-1	-2	.	.	.	.
Cc1nc(SCC(=O)NCc2ccco2)c2c3c(sc2n1)CCCC3	10	1	12	-4	.	.	.	.
O=C1/C(=C/c2cccnc2)SC(=S)N1c1ccc(O)cc1	-1	9.2*	2	6.0*	11*	-3	-2	.
N#CC1=C(N)OC2=C(C(=O)CC(c3ccccc3)C2)C1c1ccoc1 (stereo not drawn)	1	-3	-6	2	.	.	.	.
SMILES	NadD block	VIM-2 inhibitor	core dimer inh	IMP-1 inh	VIM-2 confirm	TEM-1 counter	IMP-1 confirm	NadD conf
CC(NC(=O)c1cccs1)C(S)c1ccccc1 (stereo not drawn)	-3	41*	14	22*	47*	-6	48*	.
Cc1ccc2nc(/C(C#N)=C\c3ccc(Oc4ccc([N+](=O)[O-])cn4)cc3)[nH]c2c1	36*	-3	25	-4	.	.	.	12
CC(C)C[C@H]1CNC(=S)N1CC1CCCN1C[C@H](Cc1ccccc1)N1C[C@H](Cc2ccc(O)cc2)N(CC2CCCCC2)C1=S (stereo partly drawn)	32*	.	.	.	.	.	.	-1
COc1cc(OC)c2c(-c3ccccc3)cc(=O)oc2c1C(CC(=O)N1CCOCC1)c1ccc(N(C)C)cc1 (stereo not drawn)	-1	.	11	.	.	.	.	.
COc1ccc(CCn2c(=N)c(S(=O)(=O)c3ccc(Cl)cc3)cc3c(=O)n4ccccc4nc32)cc1	30*	6	5	1	.	.	.	22
CC(C)(C)c1ccc(-c2c(C(=O)O)c(C(=O)O)c3n2CSC3)cc1	-1	20*	14	20*	17*	-5	12*	.
Cc1cccc(C)c1NC(=O)COC(=O)c1c2c(nc3ccccc13)/C(=C\c1ccc3c(c1)OCO3)CCC2	48*	20*	1	17*	0	-4	-1	6
C=CCn1c(SCC(C)=O)nc2sc3c(c2c1=O)CCC3	-7	6	4	-1	.	.	.	.
O=C(O)c1cc(-c2cccnc2)nc2ccc(Br)cc12	4	-1	10	-1	.	.	.	.
N#C/C(=C/c1cn(-c2ccccc2)nc1-c1cccc(OCc2ccccc2)c1)C(=O)NCCCn1ccnc1	41*	-3	4	-3	.	.	.	-2
CCCCCCn1c(=O)[nH]c2nc3cc(N)ccc3nc2c1=O	.	12*	-9	16*	15*	31*	13*	.
Nc1scc2c(C(=O)N/N=C/c3ccc(Cl)cc3)nn(-c3ccccc3)c(=O)c12	40*	-2	13	-3	.	.	.	14
CCN(CC)S(=O)(=O)c1ccc(N2CCCC2)c(NC(=O)Cc2cc(OC)c(OC)c(OC)c2)c1	1	-1	11	-2	.	.	.	.
COc1ccccc1NC(=O)Nc1nc(C(C)(C)C)cs1	-5	-3	3	-3	.	.	.	.
CNC(=O)NC(=O)C(C)OC(=O)c1c2c(nc3ccccc13)/C(=C/c1cccs1)CC2 (stereo not drawn)	33*	0	35	1	.	.	.	20
O=C(CSc1nnc(-c2ccc(O)cc2)n1-c1ccccc1)CC(=O)Nc1ccccc1	17	16*	11	7.9*	0	-5	-3	.
Cc1ccc2cc3cc(C(=O)N4CC(C)CC(C)C4)oc3nc2c1 (stereo not drawn)	0	-3	8	-5	.	.	.	.
C=CC#CC[N+]1(CC#Cc2ccccc2)CCOCC1	44*	20*	.	20*	34*	-5	-3	47
CCc1cc2c(=O)nc3n(c2s1)Cc1ccccc1/C3=C(/O)c1ccccc1Cl	32*	0	20	3	.	.	.	6
C/C(=N\Nc1ncnc2sc(C)c(C)c12)c1ccccn1	1	14*	-16	13*	38*	7.1*	4	.
O=C1CCCC/C1=C\Nc1ccc(O)cc1	-2	0	-2	-4	.	.	.	.
COC(=O)c1c(C(=O)OC)c(-c2ccc(F)cc2)n2c1CSC2	-3	0	0	-3	.	.	.	.
O=C(CSc1nnc(-c2ccncc2)o1)Nc1ccc(F)c(F)c1	-4	.	.	.	.	.	.	.
